# According to ChEMBL document CHEMBL1129933, “Tyrosine kinase inhibitors. 6. Structure-activity relationships among N- and 3-substituted 2,2'-diselenobis(1H-indoles) for inhibition of protein tyrosine kinases and comparative in vitro and in vivo studies against selected sulfur congeners” (J Med Chem, 1997):
# Legend:
# [1] = biological target: T1, Epidermal growth factor receptor (Homo sapiens, UniProt P00533); assay: Inhibition of epidermal growth factor receptor (EGFr) using ATP substrate
# In short: (§1)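 EGFr came from membrane vesicles shed by human A431 carcinoma cells. Activity was measured as 32P-phosphate transfer from ATP into a TCA-precipitable glutamate/tyrosine (4:1) random copolymer. ATP or peptide polymer substrate was varied. Ki was obtained by nonlinear regression with Cleland's equations, comparing slope and intercept determinations to assign the inhibition type.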
# [2] = biological target: T1, Epidermal growth factor receptor; assay: Inhibition of epidermal growth factor receptor (EGFr) using peptide substrate; in short: as §1
# [3] = biological target: T1, Epidermal growth factor receptor; assay: Inhibition of epidermal growth factor receptor (EGFr)
# B16 [4] = assay: In vivo activity against murine B16 melanoma, net cell kill at 3.0 mg/kg ip dose for 9 days; type: functional, Mus musculus; conditions: route intraperitoneal
# In short: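 Tumors were passaged in C57BL/6 mice; B6C3F1 mice (18-22 g, randomized) were implanted on day 0 ip with counted tumor cells or sc with fragments. Dosing was ip bolus, daily or q4h ×3 daily, by average cage weight. Vehicle was distilled H2O or 10% DMA in 50 mM lactic acid buffer, pH 4.0. Net cell kill = log reduction in tumor burden between first and last treatments.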
# Colon 26 [5] = assay: In vivo activity against murine colon 26 tumor, net cell kill at 1.5 mg/kg ip dose for 9 days; type: functional, Mus musculus; conditions: route intraperitoneal
# In short: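 Colon 26 was passaged in BALB/c mice; tested in CD2F1 mice (18-22 g, randomized) implanted on day 0 ip with counted cells or sc with fragments. Dosing was ip bolus, daily or q4h ×3 daily, by average cage weight. Vehicle was distilled H2O or 10% DMA in 50 mM lactic acid, pH 4.0. Net cell kill = log tumor-burden reduction between first and last treatments.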
# B16 [6] = assay: In vivo activity against murine B16 melanoma, percent treated/control tumor mass at 3.0 mg/kg ip dose for 9 days; type: functional, Mus musculus; conditions: route intraperitoneal
# In short: (§2)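 Murine tumours were maintained by serial transplantation (~30 mg fragments every 2 weeks): B16 in C57BL/6 and colon 26 in BALB/c. They were tested in F1 hosts, B6C3F1 for B16 and CD2F1 for colon 26, weighing 18-22 g. Treatment was ip daily or q4h ×3 for 9 days. Weight change was the difference between mean group weights on the last and first treatment days, from life-span assays.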
# Colon 26 [7] = assay: In vivo activity against murine colon 26, percent treated/control tumor mass at 0.75 mg/kg ip dose at 4 hour intervals 3x a day for 9 days; type: functional, Mus musculus; conditions: route intraperitoneal; in short: as §2
# Colon 26 [8] = assay: In vivo activity against murine colon 26, percent treated/control tumor mass at 1.5 mg/kg ip dose for 9 days; type: functional, Mus musculus; conditions: route intraperitoneal; in short: as §2
# A-431 [9] = assay: In vivo activity against human A431 epidermoid xenograft, net cell kill at 9 mg/kg administered subcutaneously for 1-27 days; type: functional; conditions: route subcutaneous
# In short: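 Nude mice (NCr nu/nu), 18-22 g, randomized, implanted sc in the right axilla with serially passaged A431 tumor fragments on day 0. Dosing was by ip bolus or continuous sc Alzet miniosmotic pump infusion, by average cage weight. Vehicle was distilled H2O or 10% DMA in 50 mM lactic acid buffer, pH 4.0, depending on compound. Net cell kill = net log reduction in tumor burden between first and last treatments.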
# MCF7 [10] = assay: In vivo activity against human MCF-7 xenograft, net cell kill at 3.0 mg/kg administered intraperitoneally at 4 hour intervals 3x a day for 5-11 days; type: functional; conditions: route intraperitoneal
# In short: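 Nude mice (NCr nu/nu), 18-22 g, randomized and implanted on day 0 with serially passaged MCF-7 tumor (sc fragments in right axilla or ip cells). Compound was given ip bolus q4h ×3 daily, by average cage weight. Vehicle was distilled H2O or 10% DMA in 50 mM lactic acid, pH 4.0. Net cell kill = log tumor-burden reduction between first and last treatments.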
# A-431 [11] = assay: In vivo activity against human A431 epidermoid xenograft, weight change after 10 mg/kg sc dose for 9-15 days; type: functional; conditions: route subcutaneous
# In short: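 Nude mice (NCr nu/nu, 18-22 g) bearing sc A431 fragments in the right axilla (day 0) received continuous sc infusion from an Alzet miniosmotic pump implanted under ketamine-xylazine. Pumps were removed or replaced under lidocaine-epinephrine for longer therapy, in 7-day and 27-day studies. Daily dose was the maximum deliverable without significant precipitation. Weight change was taken as the maximum treatment-related loss.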
# MCF7 [12] = assay: In vivo activity against human MCF-7 xenograft, weight change after 12.0 mg/kg ip dose for 5-11 days; type: functional; conditions: route intraperitoneal
# In short: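 MCF-7 breast carcinoma xenografts were serially passaged in nude mice (NCr nu/nu) and implanted in randomized 18-22 g mice on day 0. Dosing was ip bolus, either daily or q4h ×3 daily, with vehicle of distilled H2O or 10% DMA in 50 mM lactic acid buffer, pH 4.0. Weight change was taken as the maximum treatment-related loss.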
# Colon 26 [13] = assay: In vivo activity against murine colon 26, weight change after 1.5 mg/kg ip dose for 9 days; type: functional, Mus musculus; conditions: route intraperitoneal; in short: as §2
# M5076 [14] = assay: In vivo activity against murine M5076 sarcoma, weight change after 3.0 mg/kg ip dose at 4 hour intervals 3x a day for 9 days; type: functional, Mus musculus; conditions: route intraperitoneal
# In short: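 M5076 sarcoma was serially transplanted in C57BL/6 mice and tested in B6C3F1 mice (18-22 g) given ip q4h ×3 daily for 9 days. Weight change was taken as the maximum treatment-related weight loss in the growth-delay assay.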
# Colon 26 [15] = assay: In vivo activity against murine colon 26, weight change after 0.75 mg/kg ip dose at 4 hour intervals 3x a day for 9 days; type: functional, Mus musculus; conditions: route intraperitoneal; in short: as §2
# B16 [16] = assay: In vivo activity against murine B16 melanoma, weight change after 0.75 mg/kg ip dose at 4 hour intervals 3x a day for 9 days; type: functional, Mus musculus; conditions: route intraperitoneal; in short: as §2
# [17] = biological target: Platelet-derived growth factor receptor beta (Mus musculus, UniProt P05622); assay: Inhibition of platelet-derived growth factor receptor (PDGFr) autophosphorylation; type: functional
# In short: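 Swiss 3T3 fibroblasts were treated 2 h with a range of compound concentrations, then stimulated 5 min with growth factor. Receptor tyrosine phosphorylation was assessed by cell extraction and western blotting.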
# [18] = Inhibition of DNA synthesis; type: functional
# In short: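 Log-phase cells were drug-treated for 2 h, then exposed for 2 h to 1 µM [methyl-3H]thymidine (DNA), [5-3H]uridine (RNA) or (S)-[4,5-3H]leucine (protein), each at 1 µCi/nmol. Cells were trypsinized into ice-cold 15% TCA, and precipitates were collected on glass-fibre filters, washed, and counted by scintillation.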
# [19] = biological target: Epidermal growth factor receptor (Mus musculus) (UniProt Q01279); assay: Inhibition of epidermal growth factor receptor (EGFr) autophosphorylation
# MCF7 [20] = assay: In vivo activity against human MCF-7 xenograft, tumor growth delay (T-C) at 12.0 mg/kg ip dose for 5-11 days; conditions: route intraperitoneal
# M5076 [21] = assay: In vivo activity against murine M5076 sarcoma, tumor growth delay (T-C) at 3.0 mg/kg ip dose at 4 hour intervals 3x a day for 9 days; conditions: route intraperitoneal
# A-431 [22] = assay: In vivo activity against human A431 epidermoid xenograft, tumor growth delay (T-C) at 10 mg/kg administered subcutaneously for 9-15 days; conditions: route subcutaneous
# MCF7 [23] = assay: In vivo activity against human MCF-7 xenograft, tumor growth delay (T-C) at 3.0 mg/kg ip dose at 4 hour intervals 3x a day for 5-11 days; conditions: route intraperitoneal
# T1 sequence (P00533 whole entry): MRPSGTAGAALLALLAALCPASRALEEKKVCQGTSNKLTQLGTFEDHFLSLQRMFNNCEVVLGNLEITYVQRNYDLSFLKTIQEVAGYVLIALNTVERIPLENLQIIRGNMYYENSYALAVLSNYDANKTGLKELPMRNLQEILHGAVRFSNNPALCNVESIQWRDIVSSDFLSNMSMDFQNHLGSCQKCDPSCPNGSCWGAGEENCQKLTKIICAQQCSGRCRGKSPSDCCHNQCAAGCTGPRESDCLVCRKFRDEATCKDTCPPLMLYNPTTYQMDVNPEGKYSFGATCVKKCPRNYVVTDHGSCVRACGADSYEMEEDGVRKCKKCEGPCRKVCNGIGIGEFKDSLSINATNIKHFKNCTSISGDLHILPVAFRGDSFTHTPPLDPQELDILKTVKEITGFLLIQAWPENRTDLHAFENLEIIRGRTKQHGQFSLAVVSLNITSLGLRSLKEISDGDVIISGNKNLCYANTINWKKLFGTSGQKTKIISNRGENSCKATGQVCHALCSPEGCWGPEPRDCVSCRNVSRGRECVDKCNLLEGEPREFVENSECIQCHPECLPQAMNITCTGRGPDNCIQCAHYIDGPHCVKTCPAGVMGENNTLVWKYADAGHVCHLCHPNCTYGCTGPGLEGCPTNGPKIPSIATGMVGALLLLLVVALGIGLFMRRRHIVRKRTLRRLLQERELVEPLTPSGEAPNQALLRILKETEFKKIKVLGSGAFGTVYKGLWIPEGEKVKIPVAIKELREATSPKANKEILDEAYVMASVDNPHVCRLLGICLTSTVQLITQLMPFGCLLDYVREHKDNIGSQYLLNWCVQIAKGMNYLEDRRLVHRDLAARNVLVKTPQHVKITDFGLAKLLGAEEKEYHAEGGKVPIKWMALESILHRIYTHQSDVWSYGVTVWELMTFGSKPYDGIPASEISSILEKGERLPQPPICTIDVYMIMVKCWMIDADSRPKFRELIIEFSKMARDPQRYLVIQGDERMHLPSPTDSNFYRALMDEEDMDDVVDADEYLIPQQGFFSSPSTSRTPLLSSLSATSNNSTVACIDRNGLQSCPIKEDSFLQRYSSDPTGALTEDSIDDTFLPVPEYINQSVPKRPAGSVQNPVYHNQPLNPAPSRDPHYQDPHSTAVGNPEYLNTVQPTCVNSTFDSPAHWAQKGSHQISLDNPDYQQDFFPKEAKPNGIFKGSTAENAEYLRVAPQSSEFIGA
# Sequence of Platelet-derived growth factor receptor beta (P05622 whole entry): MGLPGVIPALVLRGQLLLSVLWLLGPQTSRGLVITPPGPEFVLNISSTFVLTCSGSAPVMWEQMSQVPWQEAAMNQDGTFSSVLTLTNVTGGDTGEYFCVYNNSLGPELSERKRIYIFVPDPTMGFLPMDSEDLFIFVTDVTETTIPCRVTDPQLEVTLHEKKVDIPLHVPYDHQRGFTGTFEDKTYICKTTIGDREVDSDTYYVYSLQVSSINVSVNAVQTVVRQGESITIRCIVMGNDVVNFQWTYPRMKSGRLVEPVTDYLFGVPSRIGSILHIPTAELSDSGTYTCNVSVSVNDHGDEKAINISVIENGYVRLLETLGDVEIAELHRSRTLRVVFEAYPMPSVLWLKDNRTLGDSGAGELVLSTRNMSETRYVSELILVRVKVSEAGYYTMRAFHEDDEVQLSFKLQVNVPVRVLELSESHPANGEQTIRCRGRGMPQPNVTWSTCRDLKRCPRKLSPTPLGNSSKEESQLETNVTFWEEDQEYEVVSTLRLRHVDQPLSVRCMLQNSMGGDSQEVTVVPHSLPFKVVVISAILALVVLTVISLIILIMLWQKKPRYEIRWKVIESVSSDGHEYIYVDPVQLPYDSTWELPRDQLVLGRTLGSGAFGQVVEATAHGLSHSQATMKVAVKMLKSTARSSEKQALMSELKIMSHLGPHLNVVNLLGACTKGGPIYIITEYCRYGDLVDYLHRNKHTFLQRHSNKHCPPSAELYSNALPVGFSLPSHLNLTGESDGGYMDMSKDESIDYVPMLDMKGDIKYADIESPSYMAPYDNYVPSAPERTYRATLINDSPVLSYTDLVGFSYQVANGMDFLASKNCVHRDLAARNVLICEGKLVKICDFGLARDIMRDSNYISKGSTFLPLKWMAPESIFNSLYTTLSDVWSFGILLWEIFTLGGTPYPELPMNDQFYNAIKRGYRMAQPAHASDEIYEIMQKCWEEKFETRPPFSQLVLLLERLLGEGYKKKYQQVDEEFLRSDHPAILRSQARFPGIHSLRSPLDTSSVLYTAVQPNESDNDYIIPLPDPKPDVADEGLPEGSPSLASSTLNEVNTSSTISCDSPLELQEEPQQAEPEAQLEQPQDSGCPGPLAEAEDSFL
# Sequence of Epidermal growth factor receptor (Mus musculus) (Q01279 whole entry, looked up): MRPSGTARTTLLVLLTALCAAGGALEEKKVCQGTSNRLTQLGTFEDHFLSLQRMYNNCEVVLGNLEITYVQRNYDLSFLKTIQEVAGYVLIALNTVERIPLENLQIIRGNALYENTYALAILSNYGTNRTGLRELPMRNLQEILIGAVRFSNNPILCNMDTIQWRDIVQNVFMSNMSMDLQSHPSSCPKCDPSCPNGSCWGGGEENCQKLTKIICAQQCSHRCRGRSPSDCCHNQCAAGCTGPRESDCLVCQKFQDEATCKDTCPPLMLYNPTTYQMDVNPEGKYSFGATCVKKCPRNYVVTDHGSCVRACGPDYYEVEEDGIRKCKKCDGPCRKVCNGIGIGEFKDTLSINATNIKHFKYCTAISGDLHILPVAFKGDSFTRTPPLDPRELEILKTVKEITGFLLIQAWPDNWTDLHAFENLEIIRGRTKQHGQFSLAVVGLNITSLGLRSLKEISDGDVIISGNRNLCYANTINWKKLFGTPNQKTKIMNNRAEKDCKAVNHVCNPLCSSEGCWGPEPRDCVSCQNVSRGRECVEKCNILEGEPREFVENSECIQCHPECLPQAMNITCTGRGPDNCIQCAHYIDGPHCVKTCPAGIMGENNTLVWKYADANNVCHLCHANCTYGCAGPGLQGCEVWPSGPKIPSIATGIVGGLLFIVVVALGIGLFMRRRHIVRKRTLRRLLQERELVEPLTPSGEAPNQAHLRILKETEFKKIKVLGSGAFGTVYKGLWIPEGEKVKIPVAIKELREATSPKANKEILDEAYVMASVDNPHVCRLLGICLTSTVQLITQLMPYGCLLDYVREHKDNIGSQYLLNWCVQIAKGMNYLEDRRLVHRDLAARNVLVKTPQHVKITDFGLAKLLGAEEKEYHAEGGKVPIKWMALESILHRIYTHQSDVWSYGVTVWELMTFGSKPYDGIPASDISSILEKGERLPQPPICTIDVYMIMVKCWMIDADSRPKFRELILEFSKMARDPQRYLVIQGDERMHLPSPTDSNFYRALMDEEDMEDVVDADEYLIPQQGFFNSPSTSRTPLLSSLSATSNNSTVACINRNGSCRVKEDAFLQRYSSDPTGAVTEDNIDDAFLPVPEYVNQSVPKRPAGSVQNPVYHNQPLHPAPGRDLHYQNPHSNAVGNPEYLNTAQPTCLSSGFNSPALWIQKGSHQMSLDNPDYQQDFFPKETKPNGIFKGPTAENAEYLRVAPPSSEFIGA
smiles,measurement,setting,value
NC(Cc1c(SSc2[nH]c3ccccc3c2CC(N)C(=O)NCc2ccccc2)[nH]c2ccccc12)C(=O)NCc1ccccc1 (stereo not drawn),Ki,[1],19.4 µM
same,Ki,[2],21.2 µM
same,IC50,[3],7.4 µM
same,Net cell kill,B16 [4],-1.3 log10
same,Net cell kill,Colon 26 [5],-0.3 log10
same,T/C,B16 [6],100%
same,T/C,Colon 26 [7],119%
same,T/C,Colon 26 [8],115%
same,Net cell kill,A-431 [9],-0.6 log10
same,Net cell kill,MCF7 [10],-1.2 log10
same,Weight change,A-431 [11],-1.2 g
same,Weight change,MCF7 [12],-0.4 g
same,Weight change,Colon 26 [13],1.8 g
same,Weight change,M5076 [14],-0.5 g
same,Weight change,Colon 26 [15],0.8 g
same,Weight change,B16 [16],1.1 g
same,IC50,[17],6.2 µM
same,IC50,[18],2500 nM
same,IC50,[19],> 100 µM
same,T-C,MCF7 [20],0 days
same,T-C,M5076 [21],0.7 days
same,T-C,A-431 [22],1.9 days
same,T-C,MCF7 [23],1 days
